# Measurements reported in PMC10108379 (RSC Advances, 2023).
# Columns and labels:
# HepG-2 cells = details: previous PD experiments of the group; cited from earlier work
# [1] = Pharmacokinetics in rat plasma after oral administration of AR and SAR extracts; assay type: in vivo, Sprague-Dawley (SD) rats
# [2] = Stability of the three components in rat plasma; assay type: in vitro ADME; details: for Stability, RE: n = 6
# Outline: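 Blank rat plasma spiked with each analyte at low, medium and high QC levels, then subjected to repeated freeze–thaw cycles. Samples were thawed to room temperature and precipitated with cold methanol containing puerarin as internal standard, then vortexed 3 min and centrifuged at 12 000 rpm for 15 min. Analysis was by UPLC-MS/MS on an HSS T3 column at 30 °C (0.1% formic acid water/acetonitrile gradient). Acceptance limit: within 15%.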
# [3] = rat plasma, oral AR extract 5 mL kg^−1, n = 6
# [4] = freeze–thaw cycles, high QC (200 / 300 / 250 μg mL^−1)
# [5] = −20 °C for 30 days, high QC (200 / 300 / 250 μg mL^−1)
smiles,measurement,setting,value
"O=c1c2cc(O)c(O)cc2oc2cc(O)c([C@@H]3O[C@H](CO)[C@@H](O)[C@H](O)[C@H]3O)c(O)c12 [Mangiferin, mangiferin]",glucose consumption of HepG-2 cells,HepG-2 cells,improved the glucose consumption
same,increase of AUC after administration of the SAR extract,"[1]; SAR group compared to AR group, rats, oral",22.3%
same,T max,[1]; [3],5.76 ± 0.52 h
same,t 1/2,[1]; [3],3.01 ± 0.36 h
same,"Stability, RE",[2]; [4],10.2%
same,"Stability, RE",[2]; [5],2.3%
"C[C@H]1CC[C@@]2(OC1)O[C@H]1C[C@H]3[C@@H]4CC[C@@H]5C[C@@H](O[C@@H]6O[C@H](CO)[C@H](O)[C@H](O)[C@H]6O[C@@H]6O[C@H](CO)[C@@H](O)[C@H](O)[C@H]6O)CC[C@]5(C)[C@H]4CC[C@]3(C)[C@H]1[C@@H]2C [Timosaponin AIII, timosaponin AIII]",glucose consumption of HepG-2 cells,HepG-2 cells,improved the glucose consumption
same,C max,[1]; [3],3.67 ± 0.51 ng/mL
same,relative error (RE) after each stability experiment,"[2]; 4 °C 24 h, −20 °C 30 days, freeze–thaw cycles, all QC levels",≤ 10.6%
same,"Stability, RE","[2]; autosampler at 4 °C for 24 h, low QC (2.0 / 3.0 / 2.5 μg mL^−1)",1.3%
same,"Stability, RE",[2]; [4],3.8%
same,"Stability, RE","[2]; freeze–thaw cycles, low QC (2.0 / 3.0 / 2.5 μg mL^−1)",−0.1%
same,"Stability, RE","[2]; freeze–thaw cycles, medium QC (20.0 / 30.0 / 25.0 μg mL^−1)",6.8%
same,"Stability, RE",[2]; [5],10.6%
same,"Stability, RE","[2]; −20 °C for 30 days, low QC (2.0 / 3.0 / 2.5 μg mL^−1)",2.2%
same,"Stability, RE","[2]; −20 °C for 30 days, medium QC (20.0 / 30.0 / 25.0 μg mL^−1)",6.3%
